Sampled rows, rich in hits. Any-hit rate of the full collection: about 6.4%.
EphB4 antag – EphB4-ephrin-B2 interaction antagonists, primary screen, biochemical, TNYL-RAW peptide probe, fluorescence polarization. Ephrin type-B receptor 4 (Homo sapiens), P54760. EphB4 LBD / TNYL-RAW-Alexa532 peptide. inhibition, % at 7 µM. 97,000 compounds, 0.15% hits;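 active = inhibition above the screen-wide mean inhibition plus 3 SD, cut at about 15% in these data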
PLK1 kinase inh – human PLK1 kinase inhibitors, primary screen, biochemical, TR-FRET; recombinant PLK1 kinase, TR-FRET peptide phosphorylation; inhibition, % at 10 µM; AID 619, 2007; Serine/threonine-protein kinase PLK1 (Homo sapiens), P53350; 97,000 compounds, 0.53% hits;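 active = inhibition of 50% or more in the single-concentration screen; inactive = inhibition below 50%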
PostGolgi ctrl – growth inhibition of yeast control strain, primary screen, counter-screen for post-Golgi transport modulator project; inhibition, % at 10 µM; 98,000 compounds, 5% hits; efflux-deficient yeast background strain, growth absorbance A615, 16 h; AID 738, 2007
Rev-RRE block – HIV-1 Rev-RRE binding inhibitors, primary screen, biochemical, FRET, protein-RNA interaction; P05866; Rev peptide-RRE RNA binding; inhibition, % at 8 µM; 97,000 compounds, 0.79% hits; AID 704, 2007;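 active = inhibition above the screen-wide mean plus 3 SD, cut at about 35% in these data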
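Test system: labelled RRE RNA duplex and labelled Rev peptide. Times: 5 min compound–RNA preincubation, then 15 min with peptide, 25 °C. Doses: single-dose 8 µM. Measured by: FRET, excitation 480 nm, emission 540 nm donor and 671 nm acceptor. Measure: % inhibition of FRET ratio versus controls.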
PLK1 PBD inh – Plk1 polo box domain binding inhibitors, primary screen, biochemical, fluorescence polarization; Serine/threonine-protein kinase PLK1 (Homo sapiens), P53350; Plk1 PBD phosphopeptide binding; inhibition, %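 (tested at about 20 µM)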; 97,000 compounds, 0.13% hits; in the data active = inhibition above about 34%, passing the limit was not always enough
PostGolgi yeast – phenotypic screen on post-Golgi transport, primary screen. post-Golgi transport phenotypic cell assay. inhibition, % at 10 µM. 98,000 compounds, 0.9% hits;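 also: yeast cells grown in 1536-well plates; yeast grown about 18 h at 30C before absorbance read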
Each line names hits and unclear results; the compound was inactive in the other large screens; [ ] = remark or other dose. Rule as the data show it, unless noted: active = inhibition above about 30%; inactive = the rest.

O=C1NC2CCCCC2NC1CC(=O)N1CCN(c2ccccc2)CC1 (centres undefined)	none (no result: PostGolgi ctrl, PostGolgi yeast)
O=C(Nc1ccccn1)[C@@H]1CCC(=O)N1C(=O)OCc1ccccc1	none (no result: EphB4 antag, PLK1 kinase inh, Rev-RRE block, PLK1 PBD inh)
CC1=C/C(=N\OS(=O)(=O)c2ccccc2)C(C)=CC1=O	PostGolgi ctrl 48.5, PostGolgi yeast 35.6
Cc1cc(C)nc(N2CCC(C(=O)NCc3ccccc3)CC2)n1	none (no result: PostGolgi ctrl, PostGolgi yeast)
COc1ccccc1NC(=O)N1CCC(C(=O)c2ccc(F)cc2)CC1	none
O=C(COc1ccccc1)Nc1nnc(-c2ccc3c(c2)CCCC3)o1	PostGolgi ctrl 31.2
O=S1(=O)CC(O)C(N2CCC(c3ccccc3)CC2)C1 (centres undefined)	PostGolgi ctrl 45.2
CCN(CC)S(=O)(=O)c1ccc(N2CCOCC2)c(NC(=O)C(=O)c2c(-c3ccccc3)cc3ccccn23)c1	PostGolgi ctrl 98.5, PostGolgi yeast 71.7
Cc1cccc(S(=O)(=O)Nc2cccc(-c3cn4ccsc4n3)c2)c1	PostGolgi ctrl 46.1
COc1nc(N2CCCCCC2)nc(N2CCCCCC2)n1	PostGolgi ctrl 32
O=c1[nH]nc(Sc2ncnc3sccc23)n1CCc1ccccc1	none
O=C(CC(C(=O)N1CCc2ccccc21)n1ccnc1)NCc1cccnc1 (centres undefined)	PostGolgi yeast 32.6
Cc1cc(C)c(NC(=O)CN(C2CCCCC2)C2CCCCC2)c(C)c1	PostGolgi ctrl 53, PostGolgi yeast 32
COC(=O)c1cn(Nc2ncc(C(F)(F)F)cc2Cl)c(=O)c2ccccc12	PostGolgi ctrl 39.9
O=C(N/N=C/c1ccc(Br)cc1)c1ccccc1-n1cccc1	PostGolgi ctrl 31.3
O=C(Nc1cccc2cccnc12)c1cccc2ccccc12	PostGolgi ctrl 36.5
Cc1nnc(-c2cnn(-c3ccccc3)c2N)n1Cc1ccc(F)cc1	none
CCc1nc2sc3c(c2c(=O)n1N)CCC3	none
OCCCc1nc2n(n1)C(c1cccs1)C=C(c1ccccc1)N2 (centres undefined)	Rev-RRE block 136.7[fluorescence artefact?]
O=C(Nc1ccc(OCC(F)(F)C(F)F)c(C(F)(F)F)c1)c1ccccc1O	PostGolgi ctrl 85.2
CCOC(=O)CN1N=C(/C=C/c2ccccc2)CCC1=O	none (no result: PostGolgi ctrl, PostGolgi yeast)
COC(=O)c1ccccc1NS(=O)(=O)c1cn(C)c(=O)n(C)c1=O	none
COc1cc(-n2nnnc2SCC(=O)N2CCN(c3ccc(F)cc3)CC2)c(OC)cc1Cl	PostGolgi ctrl 37.8
CCOC(=O)C(CC)n1cnc2c(oc3ccccc32)c1=O (centres undefined)	none
COc1ccc2cc(CCNC(=O)c3ccc(Br)o3)c(=O)[nH]c2c1	PostGolgi ctrl 99.3 (no result: EphB4 antag, PLK1 kinase inh, Rev-RRE block, PLK1 PBD inh)
CCCNS(=O)(=O)c1ccc(OCC(=O)N2CCOCC2)cc1	none (no result: PostGolgi ctrl, PostGolgi yeast)
O=C(Cn1c(S(=O)(=O)Cc2ccccc2)nc2ccccc21)N1CCCCC1	PostGolgi ctrl 35
CCC(C(=O)OC)n1cnc2c(cnn2-c2ccc(Cl)cc2)c1=O (centres undefined)	PostGolgi ctrl 40.8
O=c1[nH]nc(Cc2ccc(Cl)cc2Cl)c2ccccc12	PostGolgi ctrl 46.9
Cc1sc(NC(=O)c2sc3nc4c(C)cccc4cc3c2N)c(C#N)c1C	Rev-RRE block 101.5[fluorescence artefact?]
O=C(NCc1ccncc1)Nc1cccc(Cl)c1	none
CCCc1[nH]nc2c1C(c1ccc(OC)c(Cn3nnc4ccccc43)c1)C(C#N)=C(N)O2 (centres undefined)	EphB4 antag 16.6
Cc1cc(C)n(CC(O)Cn2c3ccc(Cl)cc3c3cc(Cl)ccc32)c(=O)n1 (centres undefined)	PostGolgi ctrl 99.1, PostGolgi yeast 98.9
COc1ccc(S(=O)(=O)NCCSCc2cccc(C)c2)cc1Br	PostGolgi ctrl 37.5
COc1ccccc1-c1c(C)nn2c(N3CCN(Cc4ccccc4)CC3)cc(C)nc12	PostGolgi ctrl 30.2
COc1ccc(S(=O)(=O)N(C)CC(=O)Nc2cccc(C(C)=O)c2)cc1Cl	none
COc1ccc2oc(=O)c(-c3nnc(NCc4ccco4)s3)cc2c1	Rev-RRE block 43.0, PostGolgi yeast 39.8
O=C1c2ccccc2C(=O)N1CCc1nc(-c2ccc(Cl)cc2)no1	none
N#Cc1c(Sc2ncc(C(F)(F)F)cc2Cl)nsc1C/C=N\OCc1c(F)cccc1Cl	Rev-RRE block 61.3
CCOc1ccc(CCNC(=O)Cn2c(=O)oc3ccccc32)cc1OCC	none
CC1(C)CC(=O)C/C(=N/NC(=O)CCCOc2ccc(Cl)cc2Cl)C1	none
CCOc1cccc2cc(-c3nnc(NCc4ccco4)s3)c(=O)oc12	none
COc1ccc(C(c2nnnn2Cc2ccc(F)cc2)N2CCN(c3ccc(OC)cc3)CC2)cc1 (centres undefined)	none
Cc1c(-n2cc(C(=O)c3ccccc3O)cc(C#N)c2=O)c(=O)n(-c2ccccc2)n1C	Rev-RRE block 57
COc1ccc(OC)c(C2=Nn3c(nnc3-c3cc(OC)c(OC)c(OC)c3)SC2)c1	none
CCCCn1nnnc1SCC(=O)NCc1ccco1	none
Cc1ccc(SCC(=O)N(Cc2nc(-c3ccccc3)no2)C(C)C)cc1	PostGolgi ctrl 30
Cc1ccc(C(=O)COC(=O)c2ccccc2N2C(=O)C3C4CCC(C4)C3C2=O)cc1C (centres undefined)	none
CN(Cc1ccccc1)C(=O)CC(c1ccccc1)c1cc(Cl)ccc1O (centres undefined)	none
CCOc1ccc(-n2cnnn2)cc1S(=O)(=O)N1CCCCC1	none
CCOC(=O)c1c(N2C(=O)C3CC(C)=C(C)CC3C2=O)sc(C)c1C (centres undefined)	none
COC(=O)C1=C(CSc2nc3c(cc2C#N)CN(C)CC3)OC(N)=C(C#N)C1c1ccc(F)cc1 (centres undefined)	Rev-RRE block 65.1 (no result: PostGolgi ctrl, PostGolgi yeast)
O=S(=O)(/C=C/c1ccccc1)N1CCN(c2cccc(Cl)c2)CC1	none
Cc1ccc(/C(N)=N/OC(=O)COc2ccccc2Cl)cc1	none
CC1(C)Cc2c(sc3c2c(=N)n(Cc2ccco2)c(=O)n3Cc2ccc(Cl)cc2)CO1	PostGolgi ctrl 96.7 (no result: EphB4 antag, PLK1 kinase inh, Rev-RRE block, PLK1 PBD inh)
O=C(c1cc2ccccc2cc1OCC(O)CN1CCCCC1)N1CCCCC1 (centres undefined)	PLK1 kinase inh 66.0
Cc1ccc(-c2nnc(CSc3nnc(COc4ccccc4)n3-c3ccc(C)cc3)o2)cc1	PostGolgi ctrl 33.7
O=S(=O)(NCc1csc(-c2ccccc2)n1)c1ccc(Cl)s1	PostGolgi ctrl 33 (no result: EphB4 antag, PLK1 kinase inh, Rev-RRE block, PLK1 PBD inh)
COc1ccc(C)cc1NC(=O)CN1CCN(c2ccccc2F)CC1	PostGolgi ctrl 37.9 (no result: EphB4 antag, PLK1 kinase inh, Rev-RRE block, PLK1 PBD inh)
CN=C1S/C(=C\c2cc(C)n(-c3ccccc3F)c2C)C(=O)N1C	none
Nn1c(SC/C=C/c2ccccc2)nnc1-c1ccncc1	none
CCCCn1c(SCC(=O)Nc2cccc(OC)c2)nc2ccc(N3CCOCC3)cc2c1=O	none (no result: EphB4 antag, PLK1 kinase inh, Rev-RRE block, PLK1 PBD inh)
CCCNC(=O)C(C)n1c2ccccc2c2nc(=O)cc(C)n21 (centres undefined)	PostGolgi ctrl 32.8

From PubChem BioAssay
